Measured values collected from several papers.
Lines come from different studies, so protocols differ.
Matrix: plasma

| SMILES | test system | conditions | AUC(0-t) [ng·h/mL] |
| --- | --- | --- | --- |
| CNCc1cc(-c2ccccc2F)n(S(=O)(=O)c2cccnc2)c1 | Sprague-Dawley rat | oral, 10 mg/kg | 643 |
| CCc1cc(OC)c2nccc(N3CCc4c(cc(Cn5ccnc5)cc4-c4cn(C)nc4C(F)(F)F)C3=O)c2c1 | male Sprague-Dawley rat | oral, 50 mg/kg | 10300 |
| CCOC(=O)[C@@]12C[C@@H]1[C@@H](n1ccc3c(NC)nc(C#Cc4ccc(Cl)s4)nc31)[C@H](O)[C@@H]2O | male Sprague-Dawley rat | oral, 10 mg/kg | 361 |
| N#Cc1ccc(Nc2nc(N)cc(Oc3c(F)cc(-c4ccc(C#N)cc4)cc3F)n2)cc1 | Sprague-Dawley rat | intravenous, 1 mg/kg | 302 |
| Cc1c(-c2ccccc2)cccc1N1C(=O)c2cc(CN[C@H](C(=O)O)C(C)O)c(OCc3cccc(C#N)c3)cc2C1=O (some centres unmarked) | Sprague-Dawley rat | intravenous, 5 mg/kg | 3240 |
| COc1nc(-c2cc(C)c(N[C@@H](C)c3cc(F)cc(F)c3)nn2)ccc1-n1cnc(C)c1 | male Sprague-Dawley rat | oral, 5 mg/kg, single dose | 31900 |
| C#Cc1cccc(Nc2ncnc3cc(OCCOC)c(OCCOC)cc23)c1 | male Sprague-Dawley rat | oral, 12 mg/kg, single dose | 9250 |
| C=CC(=O)N1CC2CC(n3nc(-c4ccc(C(=O)Nc5ccccn5)cc4)c4c(N)ncnc43)CC2C1 (centres unmarked) | male Wistar rat | oral, 30 mg/kg | 4720 |
| CCc1nc(C(N)=O)c(Nc2ccc(N3CCC(N4CCN(C)CC4)CC3)c(OC)c2)nc1NC1CCOCC1 | male Sprague-Dawley rat | oral, 10 mg/kg | 9290 |
| COc1ccc2c(Cc3ccccc3F)c3n(c(=O)c2c1OC)CCc1cc2c(cc1-3)OCO2 | rat | oral, 5 mg/kg | 3470 |
| CNC(=O)c1c(C)oc2cc(Oc3ncnc4cc(OC)c(OC)cc34)ccc12 | Sprague-Dawley rat | oral, 1 mg/kg, single dose | 6270 |
| CCc1cc(C(=O)NC)c2nccc(N3CCc4c(cc(Cn5ccnc5)cc4-c4cn(C)nc4C(F)(F)F)C3=O)c2c1 | male Sprague-Dawley rat | intravenous, 3 mg/kg | 1270 |
| Cc1nc(-c2cnc(NC(C)C)n(C)c2=O)ccc1Oc1ccnc(-c2cnn(C)c2)c1 | male Sprague-Dawley rat | oral, 10 mg/kg | 164000 |
| O=C(Nc1cc(F)c(F)c(F)c1)c1ccc(F)c(S(=O)(=O)NCc2cccc(B(O)O)c2)c1 | male Sprague-Dawley rat | oral, 20 mg/kg | 34.3 |
